Assay [1] addresses DNA ligase 1 (Homo sapiens) (UniProt P18858). As to the kind of experiment: Inhibition of human Lig1 at 10 uM using double strand nicked DNA as substrate after 30 mins in presence of ATP by acrylamide-based fluorescence-assay. In outline: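 Cy3-labelled nicked duplex (52-mer annealed to 25- and 27-mers; 1 pmol) with purified hLigI (0.2 pmol) in 50 mM Tris-Cl pH 7.5, 10 mM MgCl2, 0.25 mg/mL BSA, 100 mM NaCl, 500 µM ATP. Compound at 10 μM; 30 min at 37 °C. Stopped with formamide/EDTA; ligated and unligated strands separated on 7 M urea/12% denaturing gel. Triplicate.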

In assay [2] the test system is MDA-MB-231. Kind of assay: Antiproliferative activity against human MDA-MB-231 cells at 10 uM after 48 hrs by MTT assay. Type of assay: functional, cell-based. The method, boiled down:
(§1)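 Cells seeded and allowed to adhere overnight, then given compound from 10 mM DMSO stock; DMSO alone as vehicle control. Grown 48 h, MTT (5 mg/ml) added for 3 h, formazan dissolved in DMSO, absorbance read at 590 nm. % inhibition = (A control − A treated)/A control × 100; three independent biological replicates. Single-point screen at 10 μM; IC50 from three independent experiments.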
On the technique in general: Tetrazolium dyes change colour on reduction, which living cells bring about.

The test system of assay [3] is HeLa. As to the kind of experiment: Antiproliferative activity against human HeLa cells at 10 uM after 48 hrs by MTT assay. In kind it is functional, cell-based. In outline:
as §1

Assay [4] has as its system DLD-1. As to the kind of experiment: Antiproliferative activity against human DLD1 cells at 10 uM after 48 hrs by MTT assay. Type of assay: functional, cell-based. The method, boiled down: as §1
The test system of assay [5] is HepG2. As to the kind of experiment: Antiproliferative activity against human HepG2 cells at 10 uM after 48 hrs by MTT assay. In kind it is functional, cell-based. In outline: as §1
Assay [6] has as its system 4T1 (Mus musculus). Kind of assay: Antiproliferative activity against mouse 4T1 cells at 10 uM after 48 hrs by MTT assay.
The subject of assay [7] is DNA. Kind of assay: Binding affinity to Escherichia coli pUC18 DNA assessed as protection against DNase1-mediated cleavage at 500 uM preincubated for 30 mins followed by DNase1 addition measured after 5 mins by 1% agarose gel based UV-transilluminator analysis. In kind it is nucleic-acid assay. The method, boiled down:
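Linearized pUC18 plasmid DNA (100 ng) incubated with compound (250, 500, 700 μM) or controls (doxorubicin 100 μM; DAPI, methyl green, ampicillin 500 μM) for 30 min at 37 °C in ligation-like buffer. DNase I 0.0025 U added for 5 min at 37 °C, stopped with urea/EDTA buffer, resolved on 1% agarose and imaged under UV.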

Calls of active or inactive are those of the source. The rule behind the calls is not given here.

Sequence of DNA ligase 1 (Homo sapiens) (P18858 whole entry): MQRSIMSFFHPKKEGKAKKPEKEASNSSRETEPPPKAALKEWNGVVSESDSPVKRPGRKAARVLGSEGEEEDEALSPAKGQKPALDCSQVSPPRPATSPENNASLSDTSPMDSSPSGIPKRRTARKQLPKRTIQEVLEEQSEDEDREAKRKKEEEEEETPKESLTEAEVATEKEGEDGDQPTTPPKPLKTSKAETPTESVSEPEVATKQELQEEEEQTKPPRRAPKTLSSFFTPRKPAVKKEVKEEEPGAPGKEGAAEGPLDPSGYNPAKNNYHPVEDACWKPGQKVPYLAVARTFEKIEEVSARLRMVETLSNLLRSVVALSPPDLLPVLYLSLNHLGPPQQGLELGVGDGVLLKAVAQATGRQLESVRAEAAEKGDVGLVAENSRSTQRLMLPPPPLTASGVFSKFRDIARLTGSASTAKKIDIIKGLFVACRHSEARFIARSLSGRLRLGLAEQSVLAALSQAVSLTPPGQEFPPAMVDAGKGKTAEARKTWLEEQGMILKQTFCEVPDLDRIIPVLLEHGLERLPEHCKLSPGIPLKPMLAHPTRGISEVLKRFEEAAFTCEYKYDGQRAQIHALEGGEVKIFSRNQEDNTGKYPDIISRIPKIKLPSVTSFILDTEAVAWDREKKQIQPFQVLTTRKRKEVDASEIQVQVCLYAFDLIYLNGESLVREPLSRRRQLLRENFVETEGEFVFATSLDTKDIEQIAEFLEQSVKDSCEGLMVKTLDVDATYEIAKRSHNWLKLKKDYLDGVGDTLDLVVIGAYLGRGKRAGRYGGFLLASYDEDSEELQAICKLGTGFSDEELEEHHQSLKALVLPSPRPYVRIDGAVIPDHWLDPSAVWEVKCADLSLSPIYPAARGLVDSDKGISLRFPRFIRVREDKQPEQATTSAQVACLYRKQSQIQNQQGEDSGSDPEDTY

As for `COc1ccc(C(=O)/C=C/c2cc3c(c(C(C)(C)C)c2)OC(N)=C(C#N)C3c2c(C)[nH]c3ccc(Cl)cc23)cc1` (stereo not drawn), the inhibition – broadly, the relative decrease from the control value, in per cent – in assay [1] was over 50%.
On to `Cc1[nH]c2ccccc2c1C1C(C#N)=C(N)Oc2c(C(C)C)cc(/C=C/C(=O)c3cccs3)cc21` (stereo not drawn), for which the inhibition in assay [1] was under 20%. Also, the outcome in assay [2], in assay [3], in assay [4], in assay [5] and in assay [6] was Active.
With `COc1ccc(C(=O)/C=C/c2cc3c(c(C(C)(C)C)c2)OC(N)=C(C#N)C3c2c(C)[nH]c3ccccc23)cc1` (stereo not drawn), the inhibition in assay [1] is under 20%.
For the compound `CC1(C)S[C@@H]2[C@H](NC(=O)[C@H](N)c3ccccc3)C(=O)N2[C@H]1C(=O)O`, the result in assay [7] was inactive.
For `COc1ccc2[nH]c(C)c(C3C(C#N)=C(N)Oc4c(C(C)C)cc(/C=C/C(=O)c5cccs5)cc43)c2c1` (stereo not drawn), in assay [1], the inhibition is under 20%. Further, the result in assay [2], in assay [3], in assay [4], in assay [5] and in assay [6] was Active.
For `Cc1[nH]c2ccccc2c1C1C(C#N)=C(N)Oc2c1cc(/C=C/C(=O)c1ccc(Cl)cc1)cc2C(C)(C)C` (stereo not drawn), the inhibition in assay [1] is over 50%.
Consider `COc1ccc2[nH]c(C)c(C3C(C#N)=C(N)Oc4c3cc(/C=C/C(=O)c3ccc(C)cc3)cc4C(C)(C)C)c2c1` (stereo not drawn), for which the inhibition in assay [1] is over 45%.
For `COc1cc(C(=O)/C=C/c2cc3c(c(C(C)(C)C)c2)OC(N)=C(C#N)C3c2c(C)[nH]c3ccccc23)cc(OC)c1OC` (stereo not drawn), the inhibition in assay [1] was under 20%.
On to `CCC(C)c1cc(/C=C/C(=O)c2cc(OC)c(OC)c(OC)c2)cc2c1OC(N)=C(C#N)C2c1c(C)[nH]c2ccccc12` (stereo not drawn), for which the inhibition in assay [1] was under 20%.
With `COc1ccc2[nH]c(C)c(C3C(C#N)=C(N)Oc4c3cc(/C=C/C(=O)c3cccs3)cc4C(C)(C)C)c2c1` (stereo not drawn), in assay [1], the inhibition was under 20%. In addition, the result in assay [2], in assay [3], in assay [4], in assay [5] and in assay [6] was Active.
For `Cc1cc(/C=C/C(=O)c2cccs2)cc2c1OC(N)=C(C#N)C2c1c(C)[nH]c2ccccc12` (stereo not drawn), the inhibition in assay [1] was over 45%. In addition, the outcome in assay [2], in assay [3], in assay [4], in assay [5] and in assay [6] was Active.
With `Cc1ccc(C(=O)/C=C/c2cc3c(c(C(C)(C)C)c2)OC(N)=C(C#N)C3c2c(C)[nH]c3ccc(Cl)cc23)cc1` (stereo not drawn), the inhibition in assay [1] was over 50%.
Consider `Cc1ccc(C(=O)/C=C/c2cc3c(c(C(C)(C)C)c2)OC(N)=C(C#N)C3c2c(C)[nH]c3ccccc23)cc1` (stereo not drawn), for which the inhibition in assay [1] was under 20%.

(Values after ChEMBL document CHEMBL4138186, “Synthesis and bio-evaluation of indole-chalcone based benzopyrans as promising antiligase and antiproliferative agents” (Eur J Med Chem, 2018).)
